# Results from ChEMBL document CHEMBL4689842, “EUbOPEN Chemogenomics Library wave 1” (2021).
# Test system: Fibroblast
# Experiment: Multiplex assay against human fibroblast
# Type: toxicity, cell-based
# In short: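 Compound was added to live cells that had been stained at seeding with Hoechst33342, BioTracker Green Microtubule Cytoskeleton Dye, MitoTracker Red and Annexin V Alexa Fluor 680, and imaging followed on a CQ1 microscope at 37°C and 5% CO2. CellPathfinder machine-learning gating divided cells into Hoechst high-intensity objects or normal cells, normal cells into healthy, pyknosed or fragmented nuclei, and pyknosed cells into mitotic or apoptotic. Tubulin, mitochondrial-mass and membrane-permeability phenotypes are per cents of healthy-nucleus cells.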
# [1] = 12 h, 1 µM, compound concentration 1 uM, replicate 1
# [2] = 12 h, 1 µM, compound concentration 1 uM, replicate 2
# [3] = 12 h, 10 µM, compound concentration 10 uM, replicate 1
# [4] = 12 h, 10 µM, compound concentration 10 uM, replicate 2
# [5] = 24 h, 1 µM, compound concentration 1 uM, replicate 1
# [6] = 24 h, 1 µM, compound concentration 1 uM, replicate 2
# [7] = 24 h, 10 µM, compound concentration 10 uM, replicate 1
# [8] = 24 h, 10 µM, compound concentration 10 uM, replicate 2
# [9] = 48 h, 1 µM, compound concentration 1 uM, replicate 1
# [10] = 48 h, 1 µM, compound concentration 1 uM, replicate 2
# [11] = 48 h, 10 µM, compound concentration 10 uM, replicate 1
# [12] = 48 h, 10 µM, compound concentration 10 uM, replicate 2
smiles,measurement,setting,value
COc1cc2ncn(-c3cc(OCc4ccccc4C(F)(F)F)c(C(N)=O)s3)c2cc1OC [GW843682X],Population Apoptotic (%),[1],62%
same,Population Fragmented Nuclei (%),[1],29%
same,Population Healthy Nuclei (%),[1],40%
same,Population Hoechst High Intensity Objects (%),[1],14%
same,Population Membrane Permeable-Phenotype (%),[1],28%
same,Population Mitochondria Different-Phenotype (%),[1],2%
same,Population Mitotic Cells (%),[1],37%
same,Population Normal (%),[1],85%
same,Population Pyknosed Nuclei (%),[1],29%
same,Population Tubulin-Different-Phenotype (%),[1],54%
same,Total Cell Count,[1],145
same,Population Apoptotic (%),[2],50%
same,Population Fragmented Nuclei (%),[2],9%
same,Population Healthy Nuclei (%),[2],80%
same,Population Hoechst High Intensity Objects (%),[2],10%
same,Population Membrane Permeable-Phenotype (%),[2],12%
same,Population Mitochondria Different-Phenotype (%),[2],10%
same,Population Mitotic Cells (%),[2],50%
same,Population Normal (%),[2],89%
same,Population Pyknosed Nuclei (%),[2],9%
same,Population Tubulin-Different-Phenotype (%),[2],20%
same,Total Cell Count,[2],83
same,Population Apoptotic (%),[3],54%
same,Population Fragmented Nuclei (%),[3],18%
same,Population Healthy Nuclei (%),[3],40%
same,Population Hoechst High Intensity Objects (%),[3],17%
same,Population Membrane Permeable-Phenotype (%),[3],19%
same,Population Mitochondria Different-Phenotype (%),[3],29%
same,Population Mitotic Cells (%),[3],45%
same,Population Normal (%),[3],82%
same,Population Pyknosed Nuclei (%),[3],41%
same,Population Tubulin-Different-Phenotype (%),[3],88%
same,Total Cell Count,[3],182
same,Population Apoptotic (%),[4],50%
same,Population Fragmented Nuclei (%),[4],13%
same,Population Healthy Nuclei (%),[4],75%
same,Population Hoechst High Intensity Objects (%),[4],6%
same,Population Membrane Permeable-Phenotype (%),[4],25%
same,Population Mitochondria Different-Phenotype (%),[4],88%
same,Population Mitotic Cells (%),[4],50%
same,Population Normal (%),[4],93%
same,Population Pyknosed Nuclei (%),[4],11%
same,Population Tubulin-Different-Phenotype (%),[4],98%
same,Total Cell Count,[4],68
same,Population Apoptotic (%),[5],61%
same,Population Fragmented Nuclei (%),[5],27%
same,Population Healthy Nuclei (%),[5],45%
same,Population Hoechst High Intensity Objects (%),[5],16%
same,Population Membrane Permeable-Phenotype (%),[5],28%
same,Population Mitochondria Different-Phenotype (%),[5],7%
same,Population Mitotic Cells (%),[5],38%
same,Population Normal (%),[5],83%
same,Population Pyknosed Nuclei (%),[5],26%
same,Population Tubulin-Different-Phenotype (%),[5],66%
same,Total Cell Count,[5],139
same,Population Apoptotic (%),[6],55%
same,Population Fragmented Nuclei (%),[6],11%
same,Population Healthy Nuclei (%),[6],74%
same,Population Hoechst High Intensity Objects (%),[6],5%
same,Population Membrane Permeable-Phenotype (%),[6],10%
same,Population Mitochondria Different-Phenotype (%),[6],19%
same,Population Mitotic Cells (%),[6],44%
same,Population Normal (%),[6],94%
same,Population Pyknosed Nuclei (%),[6],14%
same,Population Tubulin-Different-Phenotype (%),[6],17%
same,Total Cell Count,[6],85
same,Population Apoptotic (%),[7],74%
same,Population Fragmented Nuclei (%),[7],14%
same,Population Healthy Nuclei (%),[7],41%
same,Population Hoechst High Intensity Objects (%),[7],21%
same,Population Membrane Permeable-Phenotype (%),[7],25%
same,Population Mitochondria Different-Phenotype (%),[7],32%
same,Population Mitotic Cells (%),[7],25%
same,Population Normal (%),[7],78%
same,Population Pyknosed Nuclei (%),[7],43%
same,Population Tubulin-Different-Phenotype (%),[7],94%
same,Total Cell Count,[7],171
same,Population Apoptotic (%),[8],50%
same,Population Fragmented Nuclei (%),[8],13%
same,Population Healthy Nuclei (%),[8],69%
same,Population Hoechst High Intensity Objects (%),[8],9%
same,Population Membrane Permeable-Phenotype (%),[8],41%
same,Population Mitochondria Different-Phenotype (%),[8],91%
same,Population Mitotic Cells (%),[8],50%
same,Population Normal (%),[8],90%
same,Population Pyknosed Nuclei (%),[8],17%
same,Population Tubulin-Different-Phenotype (%),[8],97%
same,Total Cell Count,[8],67
same,Population Apoptotic (%),[9],52%
same,Population Fragmented Nuclei (%),[9],39%
same,Population Healthy Nuclei (%),[9],38%
same,Population Hoechst High Intensity Objects (%),[9],18%
same,Population Membrane Permeable-Phenotype (%),[9],21%
same,Population Mitochondria Different-Phenotype (%),[9],7%
same,Population Mitotic Cells (%),[9],47%
same,Population Normal (%),[9],81%
same,Population Pyknosed Nuclei (%),[9],21%
same,Population Tubulin-Different-Phenotype (%),[9],65%
same,Total Cell Count,[9],130
same,Population Apoptotic (%),[10],75%
same,Population Fragmented Nuclei (%),[10],22%
same,Population Healthy Nuclei (%),[10],73%
same,Population Hoechst High Intensity Objects (%),[10],9%
same,Population Membrane Permeable-Phenotype (%),[10],13%
same,Population Mitochondria Different-Phenotype (%),[10],1%
same,Population Mitotic Cells (%),[10],25%
same,Population Normal (%),[10],90%
same,Population Pyknosed Nuclei (%),[10],3%
same,Population Tubulin-Different-Phenotype (%),[10],53%
same,Total Cell Count,[10],120
same,Population Apoptotic (%),[11],61%
same,Population Fragmented Nuclei (%),[11],27%
same,Population Healthy Nuclei (%),[11],45%
same,Population Hoechst High Intensity Objects (%),[11],19%
same,Population Membrane Permeable-Phenotype (%),[11],24%
same,Population Mitochondria Different-Phenotype (%),[11],13%
same,Population Mitotic Cells (%),[11],38%
same,Population Normal (%),[11],80%
same,Population Pyknosed Nuclei (%),[11],27%
same,Population Tubulin-Different-Phenotype (%),[11],95%
same,Total Cell Count,[11],177
same,Population Apoptotic (%),[12],50%
same,Population Fragmented Nuclei (%),[12],29%
same,Population Healthy Nuclei (%),[12],55%
same,Population Hoechst High Intensity Objects (%),[12],16%
same,Population Membrane Permeable-Phenotype (%),[12],6%
same,Population Mitochondria Different-Phenotype (%),[12],21%
same,Population Mitotic Cells (%),[12],50%
same,Population Normal (%),[12],83%
same,Population Pyknosed Nuclei (%),[12],14%
same,Population Tubulin-Different-Phenotype (%),[12],92%
same,Total Cell Count,[12],162
